# p97 inhibitor: inhibitors of human p97 ATPase, primary screen, biochemical; Transitional endoplasmic reticulum ATPase (Homo sapiens), P55072; inhibition, % at 8 µM; recombinant p97 ATPase, Kinase-Glo ATP luminescence, 3 h; AID 1481, 2009; 0.42% of 220,000 active; in the data active means inhibition above about 15%
# Hsp70 activator: Hsp70 transcriptional activators, primary screen, cell-based, HeLa, Hsp70 promoter luciferase, luminescence, 10 µM | HeLa Hsp70 promoter luciferase reporter; scaled: vehicle 0, proteasome-inhibitor control 100% | activation, % at 10 µM | 0.04% of 200,000 active | AID 1203, 2008;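 active means activation above the mean across all tested compounds plus 3 SD, cutoff set per campaign, cut at about 5.5% in these data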
# RBBP9 inhibitor: human RBBP9 inhibitors, primary screen, biochemical, fluorescence polarization, FP-Rh probe, HTS; Serine hydrolase RBBP9 (Homo sapiens), O75884; recombinant RBBP9; inhibition, % at 7.94 µM; 0.2% of 220,000 active; AID 1515, 2009;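 active means inhibition above the campaign mean of all tested compounds plus 3 SD, cut at about 14% in these data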
#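 system = RBBP9 protein | input = RBBP9 at 2.5 µM in dispensed solution, before mixing | measured by = fluorescence polarization (mP), excitation 525 nm, emission 598 nm | incubation = enzyme-compound preincubation 30 min, then probe labeling 45 min, 25 °C | buffer or medium = Tris-NaCl-Pluronic buffer, pH 8.0 | compound = single dose 7.94 µM | also added = FP-Rh probe, 375 nM dispensing solution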
# PP5 primary: PP5 phosphatase inhibitors, primary screen, biochemical, fluorescence; Serine/threonine-protein phosphatase 5 (Homo sapiens), P53041; purified PP5c, OMFP substrate fluorescence; inhibition, % at 6.7 µM; 0.18% of 320,000 active; AID 1987, 2009;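 active means inhibition above the campaign's mean inhibition across all tested compounds plus 3 SD, cut at about 9.5% in these data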
# PP1 inh: PP1-alpha phosphatase inhibitors, primary screen, counter-screen for PP5 inhibitor project, biochemical, fluorescence, OMFP substrate, single point; purified PP1alpha; inhibition, % at 6.7 µM; 0.9% of 320,000 active;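 active means inhibition above the mean inhibition of all tested compounds plus 3 SD, computed separately for each screening campaign, cut at about 15% in these data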
# PKD1 kinase inh: inhibitors of human PKD1 kinase, biochemical, fluorescence polarization; Serine/threonine-protein kinase D1 (Homo sapiens), Q15139; PKD1 kinase fluorescence polarization assay; inhibition, % (no concentration beside the values); 0.056% of 200,000 active; in the data active means inhibition above about 50%
# Target sequence (Q15139 whole entry, looked up): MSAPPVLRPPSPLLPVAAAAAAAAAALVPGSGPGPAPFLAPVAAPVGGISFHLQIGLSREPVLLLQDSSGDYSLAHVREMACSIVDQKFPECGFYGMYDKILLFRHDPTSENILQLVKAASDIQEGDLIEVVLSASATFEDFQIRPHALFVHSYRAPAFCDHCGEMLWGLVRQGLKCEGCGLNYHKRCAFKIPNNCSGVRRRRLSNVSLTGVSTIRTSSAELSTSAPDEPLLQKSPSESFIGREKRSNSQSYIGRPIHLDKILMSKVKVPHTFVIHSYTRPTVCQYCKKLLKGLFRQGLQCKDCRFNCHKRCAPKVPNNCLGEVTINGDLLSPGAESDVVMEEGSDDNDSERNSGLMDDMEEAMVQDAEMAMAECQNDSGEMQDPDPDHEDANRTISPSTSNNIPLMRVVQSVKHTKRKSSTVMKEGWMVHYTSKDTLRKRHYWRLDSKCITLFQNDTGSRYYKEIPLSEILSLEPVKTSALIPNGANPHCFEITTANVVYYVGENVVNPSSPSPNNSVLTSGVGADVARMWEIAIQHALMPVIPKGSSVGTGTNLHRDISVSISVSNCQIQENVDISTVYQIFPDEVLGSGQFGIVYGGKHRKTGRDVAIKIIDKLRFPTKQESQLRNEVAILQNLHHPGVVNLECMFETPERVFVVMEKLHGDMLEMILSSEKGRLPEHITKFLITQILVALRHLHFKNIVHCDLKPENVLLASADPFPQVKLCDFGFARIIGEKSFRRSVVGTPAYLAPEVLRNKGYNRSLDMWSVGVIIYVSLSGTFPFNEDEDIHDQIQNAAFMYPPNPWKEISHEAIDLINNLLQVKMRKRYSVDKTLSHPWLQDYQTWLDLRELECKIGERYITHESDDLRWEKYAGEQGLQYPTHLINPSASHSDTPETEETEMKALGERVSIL
# PP1 confirm: PP1 phosphatase inhibitors, confirmation, biochemical, fluorescence, OMFP substrate, triplicate. shares compounds with PP1 inh. purified PP1alpha. inhibition, % at 6.7 µM. 52% of 1,900 active. AID 2358, 2010;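 active means mean PP1 inhibition above a set limit taken from the earlier primary screen, cut at about 15% in these data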
# PP5 inh counter: PP5 phosphatase inhibition by PP1 hits, confirmation, counter-screen for PP1 inhibitor project, biochemical, fluorescence, triplicate; shares compounds with PP1 inh; purified PP5c, OMFP fluorescence; inhibition, % at 6.7 µM; 4% of 1,900 active; AID 2360, 2010;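 active means mean PP5 inhibition over triplicate wells above about 9.5% taken from the earlier PP1 screen, limit read from the data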
# Hits are given with their value; . = inactive; / = not tested or not shown. An excerpt weighted towards active compounds, which were near 1.5% of everything screened.
SMILES,p97 inhibitor,Hsp70 activator,RBBP9 inhibitor,PP5 primary,PP1 inh,PKD1 kinase inh,PP1 confirm,PP5 inh counter
CC(=O)N1CCc2cc(S(=O)(=O)NCCC(=O)N3CCN(Cc4ccccc4)CC3)ccc21,.,.,.,.,.,.,/,/
O=C(NCCN1CCOCC1)c1cc([N+](=O)[O-])cc([N+](=O)[O-])c1,/,/,/,.,.,/,/,/
O=C1N=C(N2CCC(Cc3ccccc3)CC2)S/C1=C/c1cn[nH]c1-c1ccccc1,.,.,.,.,21,.,.,.
COc1ccc(NC(=O)CSc2nnc3n2CCCCC3)cc1S(=O)(=O)N1CCOCC1,/,/,/,.,.,/,/,/
Cc1ccccc1/C=N/Nc1nc2ccccc2[nH]1,.,.,.,.,.,.,/,/
COc1ccc2cc(C(=O)N/N=C/c3cc(OC)c(OC)c(OC)c3)[nH]c2c1,/,/,/,.,.,/,/,/
Cc1ccc(Cn2cc(S(=O)(=O)c3ccc(C(C)C)cc3)c(=O)c3cc4c(cc32)OCO4)cc1,.,.,.,.,18,.,18,.
CN(CCc1ccccn1)C(=O)CCC1CCCN(C(=O)c2ccsc2)C1 (stereo unspecified),.,.,.,.,.,.,/,/
COc1cccc(OC)c1C(=O)Nc1ccc(N2CCCC2)cc1,/,/,/,.,28,/,.,.
CCOC(=O)Oc1c(OC)cc(C(=O)O[C@@H]2C[C@@H]3CN4CCc5c([nH]c6cc(OC)ccc56)[C@H]4C[C@@H]3[C@H](C(=O)OC)[C@H]2OC)cc1OC,/,/,/,.,19.5,/,.,.
Cc1ccc2nc(N3C(=O)C(O)=C(C(=O)c4ccc(C)o4)C3c3ccc(O)cc3)sc2c1 (stereo unspecified),/,/,/,.,30.2,/,21.4,.
COC(=O)c1ccccc1NC(=O)c1ccc(COc2cccc3ccccc23)o1,.,.,.,.,24.7,.,18.9,.
COC/C=C/C1=CC2=CC(=O)C(C)(OC(=O)c3cnc4ccccc4n3)C(=O)C2=CN1C1CC1 (stereo unspecified),/,/,/,.,.,/,/,/
COc1ccc(/C=N/Nc2nc(C(=O)O)cs2)cc1,/,/,/,.,20,/,.,.
O=C(CSc1nnc(-c2ccc(O)cc2)n1Cc1ccco1)c1cccs1,.,.,.,.,29.7,.,.,.
Nc1c(-c2ccc(Cl)cc2)cnc2c(-c3ccccc3)cnn12,/,/,/,.,.,/,/,/
CC(=O)OC[C@H]1O[C@@H](n2ncc(=O)[nH]c2=O)[C@H](OC(C)=O)[C@@H]1OC(C)=O,.,.,.,.,.,.,/,/
Cc1ccc2nc(N3C(=O)C(O)=C(C(=O)c4ccco4)C3c3cccs3)sc2c1 (stereo unspecified),.,.,.,.,28.4,.,28.0,.
O=C(CSc1ccc2nnc(-c3ccc(Cl)cc3)n2n1)N1CCCc2ccccc21,.,.,.,.,24,.,.,.
Cc1cc(=O)[nH]c(-n2[nH]c(C)cc2=O)n1,.,.,.,.,.,.,/,/
CCOC(=O)C1CCN(C(=O)Nc2ccc3nc(-c4ccco4)c(-c4ccco4)nc3c2)CC1,.,.,.,.,31,.,.,.
COc1ccc(Cl)cc1/C=C/c1ccc2cccc(O)c2n1,/,/,/,.,18,/,16,.
NC(=O)CC(NC(=O)c1ccccc1)c1ccc(N2CCN(c3ccc(F)cc3)CC2)c([N+](=O)[O-])c1 (stereo unspecified),/,/,/,.,18,/,.,.
O=C(C1CCCO1)N1CCN(C(=S)Nc2cc(F)cc(F)c2)CC1 (stereo unspecified),/,/,/,.,.,/,/,/
O=C(O)c1ccc(-c2nc(-c3ccc(Cl)c(Cl)c3)cs2)cc1,.,.,.,.,.,.,/,/
SMILES,p97 inhibitor,Hsp70 activator,RBBP9 inhibitor,PP5 primary,PP1 inh,PKD1 kinase inh,PP1 confirm,PP5 inh counter
COC(=O)/C(=C/Nc1ccccc1)[N+](=O)[O-],.,.,.,.,.,.,/,/
CCCCNc1c(-c2ccc(OC)c(SC3CCCCC3)c2)nc2cnccn12,/,/,/,.,25.7,/,16.9,.
COc1ccccc1CN1[C@@H](CC(C)=O)c2cc(C(F)(F)F)ccc2S1(=O)=O,/,/,/,.,.,/,/,/
NC(=O)/C(=C\c1ccccc1)NC(=O)c1ccc(NC(=O)c2ccccc2)cc1,.,/,.,.,.,/,/,/
CCOC(=O)c1sc(N2C(=O)C(O)=C(C(=O)c3ccco3)C2c2ccco2)nc1C (stereo unspecified),/,/,/,.,18.2,/,.,.
NC(=O)c1ccc(-c2nnn(CC(=O)Nc3cccc(S(=O)(=O)N4CCCC4)c3)n2)cc1,/,/,/,.,.,/,/,/
CC1=NNC(=O)/C1=C\c1cn(-c2ccccc2)nc1-c1cccs1,.,.,.,.,19,.,.,.
CCCCCCSc1cc(-c2nc3cnccn3c2NCc2ccccc2)ccc1OC,/,/,/,.,17.8,/,.,.
COc1cc(OC)cc(C(=O)Nc2ccc(-c3nc4ccccc4o3)cc2)c1,.,.,.,.,.,.,/,/
COc1ccccc1C(=O)Nc1ccc(N2CCCCC2)cc1,.,.,.,.,.,.,/,/
O=C(Cc1csc(NC(=O)Nc2cccc(Cl)c2)n1)NC1CCCC1,/,/,/,.,36,/,42,.
O=C(O)c1cc(-c2ccccc2)n(-c2ccc(Cl)cc2)n1,.,.,.,.,23.9,.,30.6,.
Nc1c(C(=O)Nc2ccc(F)cc2)nnn1-c1cccc(C(F)(F)F)c1,.,.,.,.,.,.,/,/
O=C1Nc2ccccc2/C1=C/c1cnc(-c2ccccc2)[nH]1,.,/,.,.,35,/,35,.
Cc1cc(/C=N/n2cnnc2)c(C)n1-c1ccc(OCc2ccc(Cl)cc2)cc1,.,.,.,.,28,.,26,.
CCOC(=O)CC1(NC(=O)C2CCC(=O)N(CCc3ccccc3)C2)CCCCC1 (stereo unspecified),/,/,/,.,20,/,.,.
CC(C)c1nc2sc3c(=O)[nH]cnc3c2c2c1CCC2,.,.,.,.,.,.,/,/
CCOC(=O)c1cc(-c2ccccc2)sc1NC(=O)COC(=O)c1cccc(S(N)(=O)=O)c1,.,.,.,.,19,.,31,.
O=C1/C(=C/c2cccs2)SC(=S)N1NS(=O)(=O)c1ccccc1,.,/,.,.,.,/,/,/
COCCN(Cc1nc(-c2ccc(-c3ccccc3)cc2)oc1C)C(C)C,/,/,/,.,.,/,/,/
O=C(NCC1CCCO1)c1nc(Cn2ccc([N+](=O)[O-])n2)no1 (stereo unspecified),/,/,/,.,21,/,.,.
C=CCNC(=O)COC(=O)C1CCN(S(=O)(=O)c2ccc3c(c2)OCCO3)CC1,/,/,/,.,.,/,/,/
CCOc1ccc(S(=O)(=O)NCCC(=O)N2CC(C)CC(C)C2)cc1 (stereo unspecified),/,/,/,.,78.9,/,.,.
NC(=O)CC(NC(=O)Cc1cccc2ccccc12)c1ccc(N2CCc3ccccc3C2)c([N+](=O)[O-])c1 (stereo unspecified),/,/,/,.,18,/,17,.

# Compound activity: PubChem BioAssay, several laboratories
